In ChEMBL document CHEMBL3526062, “Role of human UDP-glucuronosyltransferases in the biotransformation of the triazoloacridinone and imidazoacridinone antitumor agents C-1305 and C-1311: highly selective substrates for UGT1A10” (Drug Metab Dispos, 2012):

Assays:
[1] = Drug metabolism in human intestinal microsomes assessed as glucuronidation after 60 mins by Michaelis-Menten equation in presence of 3 mM UDP-GlcUA; assay type: ADME, Intestine, Microsome
Outline: (§1)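 Recombinant UGT membrane protein (5 μg; His-tagged UGT1A levels normalized by anti-His Western blot) or single-donor microsomes (20 μg) incubated with substrate 5–1000 μM and 3 mM UDP-GlcUA in […] pH 7.4, 5 mM MgCl2, 5 mM saccharolactone, 2% DMSO, 60 min, 37°C. Ethanol stop, centrifuged, HPLC-UV. Initial velocities fitted to Michaelis-Menten, Hill or substrate-inhibition models; three determinations.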

[2] = Drug metabolism in human intestinal microsomes assessed as glucuronidation per mg of protein after 60 mins by Michaelis-Menten equation in presence of 3 mM UDP-GlcUA; assay type: ADME, Intestine, Microsome; conditions: 1 h; outline: as §1
[3] = Drug metabolism in human intestinal microsomes assessed as ratio of Vmax to Km for glucuronidation per mg of protein after 60 mins by Michaelis-Menten equation in presence of 3 mM UDP-GlcUA; assay type: ADME, Intestine, Microsome; conditions: 1 h; outline: as §1
[4] = Drug metabolism in human liver microsomes assessed as glucuronidation after 60 mins by Michaelis-Menten equation in presence of 3 mM UDP-GlcUA; assay type: ADME; outline: as §1
Liver microsome = assay: Drug metabolism in human liver microsomes assessed as ratio of Vmax to Km for glucuronidation per mg of protein after 60 mins by Michaelis-Menten equation in presence of 3 mM UDP-GlcUA; assay type: ADME; conditions: 1 h; outline: as §1
[5] = biological target: T1, UDP-glucuronosyltransferase 1A9 (Homo sapiens, UniProt O60656); assay: Inhibition of human recombinant UGT1A9 activity expressed in baculovirus-infected Sf9 cells; assay type: ADME
T1 sequence (O60656 whole entry): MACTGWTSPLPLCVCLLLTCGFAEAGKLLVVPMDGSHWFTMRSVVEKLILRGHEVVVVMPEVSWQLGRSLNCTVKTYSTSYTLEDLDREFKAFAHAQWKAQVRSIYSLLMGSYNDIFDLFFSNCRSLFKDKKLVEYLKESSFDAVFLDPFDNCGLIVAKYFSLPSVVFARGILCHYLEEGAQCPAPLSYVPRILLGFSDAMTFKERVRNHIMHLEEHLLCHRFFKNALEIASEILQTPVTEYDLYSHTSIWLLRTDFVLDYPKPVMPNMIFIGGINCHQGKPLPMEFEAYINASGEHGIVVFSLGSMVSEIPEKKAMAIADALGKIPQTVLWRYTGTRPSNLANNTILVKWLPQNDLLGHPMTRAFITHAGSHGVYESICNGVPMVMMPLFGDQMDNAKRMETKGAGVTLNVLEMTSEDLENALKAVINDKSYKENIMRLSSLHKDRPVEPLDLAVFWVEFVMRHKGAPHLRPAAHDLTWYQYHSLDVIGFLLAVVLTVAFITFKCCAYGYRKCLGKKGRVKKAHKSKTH

[6] = Drug metabolism in human stomach microsomes assessed as glucuronidation activity at 0.1 mM for 60 mins in presence of 3 mM UDP-GlcUA; assay type: ADME; conditions: 1 h, 100 µM
Outline: (§2)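 Microsomes from single donors (20 μg protein) incubated with 0.1 mM substrate and 3 mM UDP-GlcUA for 60 min at 37°C in Tris-HCl pH 7.4 buffer with 5 mM MgCl2, 5 mM saccharolactone and 2% DMSO. Glucuronide measured by HPLC; donor data summarized as box-and-whisker plots.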

[7] = biological target: T2, UDP-glucuronosyltransferase 1A3 (Homo sapiens, UniProt P35503); assay: Activity of human recombinant UGT1A3 expressed in baculovirus-infected Sf9 cells assessed as glucuronidation activity per mg of protein at 100 to 200 uM after 60 mins in presence of 3 mM UDP-GlcUA; assay type: ADME; conditions: sf9, 1 h
T2 sequence (P35503 whole entry): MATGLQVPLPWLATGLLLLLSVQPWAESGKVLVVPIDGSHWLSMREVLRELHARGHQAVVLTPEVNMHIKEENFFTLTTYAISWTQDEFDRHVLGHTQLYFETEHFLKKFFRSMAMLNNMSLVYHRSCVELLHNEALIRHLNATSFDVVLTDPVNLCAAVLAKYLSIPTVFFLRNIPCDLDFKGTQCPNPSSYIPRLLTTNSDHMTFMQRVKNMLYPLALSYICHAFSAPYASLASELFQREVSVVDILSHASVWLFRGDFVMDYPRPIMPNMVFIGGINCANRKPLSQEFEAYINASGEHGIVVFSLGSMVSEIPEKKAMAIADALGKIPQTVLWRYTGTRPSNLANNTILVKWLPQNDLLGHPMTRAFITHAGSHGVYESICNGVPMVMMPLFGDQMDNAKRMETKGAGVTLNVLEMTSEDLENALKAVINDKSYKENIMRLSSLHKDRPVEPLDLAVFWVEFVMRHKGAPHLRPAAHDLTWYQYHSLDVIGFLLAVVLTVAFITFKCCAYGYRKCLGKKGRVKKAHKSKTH
Outline: (§3)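 Screening: 5 μg recombinant UGT protein (His-tag levels normalized) in Tris-HCl pH 7.4, 5 mM MgCl2, 5 mM saccharolactone, 2% DMSO to permeabilize membranes. Substrate at 100 or 200 μM, added in water. Started with 3 mM UDP-GlcUA, 60 min at 37°C, stopped with ethanol, then centrifuged. Glucuronide quantified by reversed-phase C18 HPLC against the substrate response; triplicates.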

[8] = biological target: T1, UDP-glucuronosyltransferase 1A9; assay: Activity of human recombinant UGT1A9 expressed in baculovirus-infected Sf9 cells assessed as glucuronidation activity per mg of protein at 100 to 200 uM after 60 mins in presence of 3 mM UDP-GlcUA; assay type: ADME; conditions: sf9, 1 h; outline: as §3
[9] = Drug metabolism in human jejunum microsomes assessed as glucuronidation activity at 0.1 mM for 60 mins in presence of 3 mM UDP-GlcUA; assay type: ADME; conditions: 1 h, 100 µM; outline: as §2
[10] = Drug metabolism in human small intestine microsomes assessed as glucuronidation activity at 0.1 mM for 60 mins in presence of 3 mM UDP-GlcUA; assay type: ADME; conditions: 1 h, 100 µM; outline: as §2
[11] = Drug metabolism in human ileum microsomes assessed as glucuronidation activity at 0.1 mM for 60 mins in presence of 3 mM UDP-GlcUA; assay type: ADME; conditions: 1 h, 100 µM; outline: as §2

| Structure (SMILES) | Km at 1 h [1] | Vmax [2] | Vmax/Km [3] | Km at 1 h [4] | Vmax/Km (Liver microsome) | Ki [5] | Drug metabolism [6] | Drug metabolism [7] | Drug metabolism [8] | Drug metabolism [9] | Drug metabolism [10] | Drug metabolism [11] |
| --- | --- | --- | --- | --- | --- | --- | --- | --- | --- | --- | --- | --- |
| CCN(CC)CCNc1ccc2ncn3c4ccc(O)cc4c(=O)c1c23 [C-1311] | 159 µM | 0.823 nmol/min/mg | 5.2 µL/min | 39.3 µM | 4 µL/min | 958 µM | metabolite_detected | < 0.1 nmol/min/mg | 0.2 nmol/min/mg | metabolite_detected | metabolite_detected | metabolite_detected |
| CN(C)CCCNc1ccc2nnn3c4ccc(O)cc4c(=O)c1c23 | 76.9 µM | 0.413 nmol/min/mg | 5.4 µL/min | 71.3 µM | 5.4 µL/min | 1650 µM | metabolite_detected | < 0.1 nmol/min/mg | 0.2 nmol/min/mg | metabolite_detected | metabolite_detected | metabolite_detected |
